Drawing on ChEMBL document CHEMBL1153402, “Pyrido[2,3-e]-1,2,4-triazolo[4,3-a]pyrazin-1-one as a new scaffold to develop potent and selective human A3 adenosine receptor antagonists. Synthesis, pharmacological evaluation, and ligand-receptor modeling studies” (J Med Chem, 2009), this text covers Ki, Activity and EC50 for one compound.

Assay [1] deals with T1, Adenosine receptor A3 (Homo sapiens, UniProt P0DMS8).
T1 sequence (P0DMS8 whole entry): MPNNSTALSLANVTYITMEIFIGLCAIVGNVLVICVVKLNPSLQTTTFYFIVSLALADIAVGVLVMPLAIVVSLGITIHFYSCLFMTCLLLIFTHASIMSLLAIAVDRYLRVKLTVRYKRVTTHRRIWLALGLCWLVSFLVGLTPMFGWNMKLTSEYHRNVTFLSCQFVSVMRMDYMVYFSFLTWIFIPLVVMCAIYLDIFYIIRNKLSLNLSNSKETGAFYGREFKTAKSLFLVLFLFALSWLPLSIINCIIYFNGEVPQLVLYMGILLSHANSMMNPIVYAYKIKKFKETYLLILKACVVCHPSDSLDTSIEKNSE
As to the kind of experiment: Displacement of [125I]AB-MECA from human cloned adenosine A3 receptor expressed in CHO cells. It counts as cell-based. (Loss of bound radioactivity is the signal in a displacement assay; it reports binding, not function.)

Assay [2] addresses T2, Adenosine receptor A1 (Homo sapiens) (UniProt P30542).
T2 sequence (whole entry): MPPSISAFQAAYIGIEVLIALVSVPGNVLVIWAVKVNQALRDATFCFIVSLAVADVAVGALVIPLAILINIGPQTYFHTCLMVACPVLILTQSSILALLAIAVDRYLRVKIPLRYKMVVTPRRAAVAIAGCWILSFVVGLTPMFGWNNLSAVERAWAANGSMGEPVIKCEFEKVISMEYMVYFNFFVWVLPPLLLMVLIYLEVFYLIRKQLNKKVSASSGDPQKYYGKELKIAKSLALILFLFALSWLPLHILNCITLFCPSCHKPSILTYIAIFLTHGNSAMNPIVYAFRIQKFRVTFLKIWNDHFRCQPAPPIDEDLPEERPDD
As to the kind of experiment: Displacement of [3H]DPCPX from human cloned adenosine A1 receptor expressed in CHO cells at 10 uM. It counts as cell-based. The gist of the method:
(§1)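 CHO cell membranes stably expressing hA1 or hA2A; radioligands [3H]DPCPX (hA1, Kd 3 nM) and [3H]NECA (hA2A, Kd 30 nM). IC50 from five displacer concentrations in triplicate, nonlinear regression; Ki by Cheng–Prusoff; four separate assays. Single-point values as percent inhibition of specific binding at 10 μM.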

Assay [3] addresses Adenosine receptor A2a (Homo sapiens, UniProt P29274). As to the kind of experiment: Displacement of [3H]NECA from human cloned adenosine A2A receptor expressed in CHO cells at 10 uM. It counts as cell-based. The procedure, abridged: as §1
Assay [4] concerns the target T3, Adenosine receptor A1 (Bos taurus, UniProt P28190).
T3 sequence (P28190 whole entry): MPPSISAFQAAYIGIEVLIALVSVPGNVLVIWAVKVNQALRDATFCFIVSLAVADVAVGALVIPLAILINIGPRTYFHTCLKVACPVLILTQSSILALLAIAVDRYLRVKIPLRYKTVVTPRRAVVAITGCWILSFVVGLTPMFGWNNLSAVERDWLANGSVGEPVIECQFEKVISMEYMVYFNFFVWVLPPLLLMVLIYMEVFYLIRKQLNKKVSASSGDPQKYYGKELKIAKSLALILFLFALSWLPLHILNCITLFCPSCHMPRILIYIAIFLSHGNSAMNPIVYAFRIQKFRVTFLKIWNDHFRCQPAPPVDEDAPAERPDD
As to the kind of experiment: Displacement of [3H]DPCPX from bovine brain cortical membrane adenosine A1 receptor.

For assay [5], the species on record is Bos taurus. As to the kind of experiment: Displacement of [3H]CGS 21680 from bovine striatal membrane adenosine A2A receptor at 20 uM. The gist of the method:
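IC50 from five concentrations in triplicate, nonlinear regression; Ki via Cheng–Prusoff from four assays. Single-point values as percent inhibition at 20 μM.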

Assay [6] addresses T1, Adenosine receptor A3. As to the kind of experiment: Antagonist activity at human adenosine A3 receptor expressed in CHO cells assessed as blockade of NECA-mediated inhibition of forskolin-stimulated cAMP accumulation. It counts as functional, cell-based. The gist of the method: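 CHO cells stably expressing hA3, plated 48 h, preincubated 15 min at 37 °C with Ro 20-1724 (20 μM) and adenosine deaminase (1 U/mL). Compound (1 nM–10 μM; DMSO stock diluted in water) added 15 min before 100 nM NECA, with 1 μM forskolin stimulation. Lysis in 0.4 N HCl; cAMP by competitive protein binding with [3H]cAMP. EC50 by sigmoid nonlinear regression; three experiments.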
(Changes in cAMP serve as a functional read-out for many G protein-coupled receptors.)

Assay [7] addresses T4, Adenosine receptor A1 (Rattus norvegicus, UniProt P25099).
T4 sequence (P25099 whole entry): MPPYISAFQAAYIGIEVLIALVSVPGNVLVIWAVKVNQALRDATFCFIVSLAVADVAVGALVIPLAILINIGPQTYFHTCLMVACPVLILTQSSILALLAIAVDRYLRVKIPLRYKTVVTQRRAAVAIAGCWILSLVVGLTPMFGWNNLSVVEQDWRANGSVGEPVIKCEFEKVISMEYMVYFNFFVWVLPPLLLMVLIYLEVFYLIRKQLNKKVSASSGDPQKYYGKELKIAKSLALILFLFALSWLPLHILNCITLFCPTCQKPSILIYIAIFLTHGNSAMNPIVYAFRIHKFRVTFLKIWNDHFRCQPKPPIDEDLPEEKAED
As to the kind of experiment: Displacement of [3H]DPCPX from adenosine A1 receptor in Wistar rat brain membrane. It counts as cell membranes. The gist of the method: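 Nonspecific binding defined with 20 μM R-PIA. Filtration on GF/C filters. IC50 by nonlinear regression over five displacer concentrations in triplicate; Ki via Cheng–Prusoff.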

Assay [8] has as its target Adenosine receptor A2a (Rattus norvegicus) (UniProt P30543). Put plainly: Displacement of [3H]CGS21680 adenosine A2A receptor in Wistar rat brain membrane at 10 uM. It counts as cell membranes.
Assay [9] deals with T5, Adenosine receptor A3 (Rattus norvegicus) (UniProt P28647).
T5 sequence (whole entry): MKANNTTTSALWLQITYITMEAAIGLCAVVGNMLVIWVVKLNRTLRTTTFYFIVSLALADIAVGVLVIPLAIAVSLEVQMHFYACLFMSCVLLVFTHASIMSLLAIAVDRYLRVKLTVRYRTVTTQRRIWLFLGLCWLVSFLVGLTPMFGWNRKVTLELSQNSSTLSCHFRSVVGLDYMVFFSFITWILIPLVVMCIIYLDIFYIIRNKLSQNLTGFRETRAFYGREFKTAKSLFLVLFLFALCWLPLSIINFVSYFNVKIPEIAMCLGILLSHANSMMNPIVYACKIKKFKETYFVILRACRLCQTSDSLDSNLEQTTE
Put plainly: Displacement of [125I]AB-MECA from Wistar rat adenosine A3 receptor expressed in HEK293/EBNA cells by gamma-scintillation spectrometry at 1 uM. It counts as cell-based.

Assay [10] has as its system Hippocampus. As to the kind of experiment: Neuroprotective effect against 7-mins oxygen-glucose deprivation triggered neuronal injury in Wistar rat hippocampal CA1 region assessed as recovery of field excitatory post synaptic potential at 10 nM relative to control. It counts as functional. The gist of the method: (§2)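 Rat hippocampal slices; CA1 stratum radiatum stimulated (80 μs, 0.066 Hz) with fEPSP at 40–50% of maximum, amplitude expressed as percent of 5 min pre-OGD baseline. OGD: glucose-free aCSF gassed 95% N2/5% CO2 for 7 or 30 min, then reperfusion with oxygenated glucose aCSF. Compound 10 nM (DMSO stock diluted in aCSF) applied 15 min before, during and 5 min after OGD. Anoxic depolarization recorded as negative dc shift, latency from OGD onset; unpaired two-tailed t test.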

In assay [11] the test system is Hippocampus. As to the kind of experiment: Neuroprotective effect against 30-mins oxygen-glucose deprivation triggered neuronal injury in Wistar rat hippocampus CA1 region assessed as delay in anoxic depolarization latency at 10 nM relative to control. It counts as functional. The procedure, abridged:
as §2

Chain of Adenosine receptor A2a (P29274 whole entry): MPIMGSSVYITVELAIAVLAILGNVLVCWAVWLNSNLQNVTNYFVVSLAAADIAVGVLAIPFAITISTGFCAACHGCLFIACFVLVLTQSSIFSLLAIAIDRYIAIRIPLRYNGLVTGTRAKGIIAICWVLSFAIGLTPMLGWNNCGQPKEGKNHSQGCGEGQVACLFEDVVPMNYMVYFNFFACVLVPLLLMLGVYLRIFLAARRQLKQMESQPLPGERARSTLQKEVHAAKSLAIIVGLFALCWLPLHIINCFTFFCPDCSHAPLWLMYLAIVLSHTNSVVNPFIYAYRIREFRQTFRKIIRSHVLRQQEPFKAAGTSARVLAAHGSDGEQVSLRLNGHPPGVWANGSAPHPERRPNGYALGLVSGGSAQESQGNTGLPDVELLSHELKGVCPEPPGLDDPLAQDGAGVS
Chain of Adenosine receptor A2a (Rattus norvegicus) (P30543 whole entry): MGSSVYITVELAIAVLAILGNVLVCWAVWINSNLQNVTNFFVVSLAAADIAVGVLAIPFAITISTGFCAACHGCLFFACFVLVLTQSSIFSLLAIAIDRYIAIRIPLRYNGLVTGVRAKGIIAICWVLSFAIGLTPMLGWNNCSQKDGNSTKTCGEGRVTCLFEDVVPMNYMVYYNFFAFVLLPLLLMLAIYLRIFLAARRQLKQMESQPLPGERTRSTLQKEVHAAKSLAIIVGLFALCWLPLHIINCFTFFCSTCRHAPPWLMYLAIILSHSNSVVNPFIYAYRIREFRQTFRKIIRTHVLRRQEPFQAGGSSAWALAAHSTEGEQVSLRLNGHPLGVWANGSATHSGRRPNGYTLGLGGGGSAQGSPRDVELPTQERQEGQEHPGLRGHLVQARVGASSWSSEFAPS

Usually Ki stands for a dissociation constant, usually derived from enzyme kinetics or from competition with a known ligand. The low end stands for higher affinity, the high end for lower affinity. By EC50 is commonly meant the concentration giving half of the maximal effect. As to `COc1ccc(-n2nc3c(NC(=O)c4ccccc4)nc4ncccc4n3c2=O)cc1`, the inhibitory constant (Ki) in assay [1] was 4.54 nM; in assay [4], 355 nM; in assay [7], 587 nM. The Activity in assay [2] is 38%; in assay [3] it was 27%; in assay [5], 7%; in assay [8] it was 34%; in assay [9], 0%; in assay [10], 77.6%. For the same compound, in assay [11], the Activity was 8.9. In assay [6], the half-maximal effective concentration (EC50) is 36.3 nM.
